Test [1] can be described thus: Inhibition of HSV1 thymidine kinase. Details: species or system Human alphaherpesvirus 1. Summed up: (§1)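 Purified recombinant VZV TK (7.75 ng), HSV-1 TK (226 ng) or human cytosolic TK-1 (455 ng) in 50 mM Tris-HCl pH 8.0, 2.5 mM MgCl2, 10 mM DTT, 2.5 mM ATP, 1 mg/mL BSA, 10 mM NaF, with 1 µM final [CH3-3H]dThd substrate. Incubated 30 min at 37 °C with varied compound concentrations; the reaction was linear over this time. Product bound on DE-81 filters, washed, and counted by liquid scintillation. Result reported as IC50.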

Test [2] in a line: Inhibition of Varicella zoster virus thymidine kinase. Details: species or system Human alphaherpesvirus 3. Summed up:
as §1

Test [3] has as its target T1, Thymidine kinase, cytosolic (Homo sapiens, UniProt P04183).
T1 sequence (P04183 whole entry): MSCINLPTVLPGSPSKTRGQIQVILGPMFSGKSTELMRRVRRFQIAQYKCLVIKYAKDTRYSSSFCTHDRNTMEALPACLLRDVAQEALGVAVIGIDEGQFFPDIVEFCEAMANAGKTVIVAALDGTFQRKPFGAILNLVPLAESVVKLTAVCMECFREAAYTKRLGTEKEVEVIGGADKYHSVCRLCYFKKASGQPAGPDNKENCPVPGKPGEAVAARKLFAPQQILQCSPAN
The test is described as follows: Inhibition of human cytosolic thymidine kinase 1. The essentials:
as §1

As usually defined, the IC50 is the midpoint of a concentration-inhibition curve. High values mean weaker potency in that assay, low ones greater potency in that assay.

With `O=c1nc2oc(-c3ccc(O)cc3)cc2cn1[C@H]1C[C@H](O)[C@@H](CO)O1`, the 50% inhibitory concentration (IC50) in test [1] was more than 500 µM; in test [2], 0.4 µM; in test [3] it was more than 500 µM.
Regarding `COc1ccc(-c2cc3cn([C@H]4C[C@H](O)[C@@H](CO)O4)c(=O)nc3o2)cc1`, the IC50 in test [1] was more than 500 µM; in test [2] it was 1.5 µM; in test [3] it was more than 500 µM.
As for `O=c1nc2oc(-c3ccc(OCCF)cc3)cc2cn1[C@H]1C[C@H](O)[C@@H](CO)O1`, the values for the 50% inhibitory concentration (IC50) in test [1], in test [2] and in test [3] were more than 500 µM, 4.2 µM and more than 500 µM, respectively.
